Each structure is given as a SMILES string.

The results in this text go back to ChEMBL document CHEMBL4613305, “Chiral Separation, X-ray Structure, and Biological Evaluation of a Potent and Reversible Dual Binding Site AChE Inhibitor” (ACS Med Chem Lett, 2020).

Data set [1] can be described thus: Efflux ratio of apparent permeability across basolateral to apical side to apical to basolateral side in MDCK-MDR1 cells at 75 uM incubated for 2 hrs by UV-spectroscopy. It counts as ADME, cell-based, Canis lupus familiaris. The following applies: dog. A digest of the protocol: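 MDCK-MDR1 monolayers expressing the P-gp efflux system. Apparent permeability was measured in both directions, apical→basolateral and basolateral→apical. Efflux ratio calculated as Papp BL / Papp AP. Papp values are mean ± SEM of three independent experiments.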

The target in data set [2] is T1, Acetylcholinesterase (Homo sapiens, UniProt P22303). Put plainly: Inhibition of human AChE using acetylthiocholineiodide as substrate measured for every 30 sec for 5 mins by Ellman's method.
T1 sequence (P22303 whole entry): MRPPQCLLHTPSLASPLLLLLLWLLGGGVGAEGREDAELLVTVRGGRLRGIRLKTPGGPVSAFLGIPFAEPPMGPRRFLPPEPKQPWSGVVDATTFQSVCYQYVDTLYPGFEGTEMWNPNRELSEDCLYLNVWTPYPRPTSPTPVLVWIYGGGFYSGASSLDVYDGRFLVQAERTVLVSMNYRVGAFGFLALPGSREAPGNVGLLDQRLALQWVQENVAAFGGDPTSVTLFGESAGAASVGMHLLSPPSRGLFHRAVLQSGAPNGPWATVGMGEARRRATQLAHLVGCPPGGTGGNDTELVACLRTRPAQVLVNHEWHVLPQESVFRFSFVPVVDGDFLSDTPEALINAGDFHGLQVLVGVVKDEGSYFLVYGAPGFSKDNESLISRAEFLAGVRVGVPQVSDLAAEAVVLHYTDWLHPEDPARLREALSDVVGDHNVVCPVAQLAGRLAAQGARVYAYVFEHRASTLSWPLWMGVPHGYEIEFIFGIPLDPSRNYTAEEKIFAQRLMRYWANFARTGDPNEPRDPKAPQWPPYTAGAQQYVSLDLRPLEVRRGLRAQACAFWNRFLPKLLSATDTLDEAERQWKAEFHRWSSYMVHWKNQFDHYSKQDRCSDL
In data set [3] the target is T2, Cholinesterase (Homo sapiens, UniProt P06276). Put plainly: Inhibition of human BChE using butyrylthiocholineiodide as substrate measured for every 30 sec for 5 mins by Ellman's method. A digest of the protocol: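 Values are mean ± SEM of three independent experiments.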
T2 sequence (P06276 whole entry): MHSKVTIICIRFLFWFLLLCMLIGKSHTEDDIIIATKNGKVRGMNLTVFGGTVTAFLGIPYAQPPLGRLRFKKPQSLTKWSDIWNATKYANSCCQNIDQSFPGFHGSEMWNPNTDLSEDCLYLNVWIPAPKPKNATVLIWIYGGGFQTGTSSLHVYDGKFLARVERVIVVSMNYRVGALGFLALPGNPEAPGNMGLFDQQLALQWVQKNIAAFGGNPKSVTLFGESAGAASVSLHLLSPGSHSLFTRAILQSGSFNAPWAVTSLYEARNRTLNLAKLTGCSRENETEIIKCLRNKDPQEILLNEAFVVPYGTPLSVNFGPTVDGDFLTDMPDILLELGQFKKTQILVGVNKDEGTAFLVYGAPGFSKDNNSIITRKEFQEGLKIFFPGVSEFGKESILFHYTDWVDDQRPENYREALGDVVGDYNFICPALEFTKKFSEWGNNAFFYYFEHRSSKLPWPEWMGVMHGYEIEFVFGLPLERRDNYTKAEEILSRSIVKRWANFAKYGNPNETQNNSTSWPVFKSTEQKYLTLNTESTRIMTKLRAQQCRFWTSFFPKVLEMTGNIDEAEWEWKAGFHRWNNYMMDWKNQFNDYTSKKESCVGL
The target in data set [4] is T2, Cholinesterase. Put plainly: Inhibition of human BChE using butyrylthiocholineiodide as substrate at 10 uM measured for every 30 sec for 5 mins by Ellman's method relative to control. The essentials:
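Single-concentration test, reported as % inhibition at 10 μM. Values are mean ± SEM of three independent experiments.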

For data set [5], the target named is T1, Acetylcholinesterase. Description: Mixed type inhibition of human AChE using acetylthiocholineiodide as substrate measured for every 30 sec for 5 mins by Ellman's method.
The target in data set [6] is Cholinesterases; ACHE & BCHE (Homo sapiens) (UniProt P06276+P22303). Put plainly: Selectivity index, ratio of IC50 for human BChE to IC50 for human AChE. It is filed as protein assay.
Chain of Cholinesterases; ACHE & BCHE (Homo sapiens) (P06276 whole entry, looked up): as the sequence (P06276 whole entry) above
Chain of Cholinesterases; ACHE & BCHE (Homo sapiens) (P22303 whole entry, looked up): as the sequence (P22303 whole entry) above
Data set [7] addresses T1, Acetylcholinesterase. Description: Potency index, ratio of Ki of donepezil to Ki of compound for mixed type inhibition of human AChE using acetylthiocholineiodide as substrate measured for every 30 sec for 5 mins by Ellman's method.
Another data set has as its system MDCK-MDR1. Description: Cytotoxicity against MDCK-MDR1 cells assessed as cell viability incubated for 72 hrs by MTT assay relative to control. It counts as ADME, cell-based. The following applies: Canis lupus familiaris, MDCK-MDR1, 72 h.
The nature of data set [8]: Cytotoxicity against MDCK-MDR1 cells assessed as cell viability at 100 uM incubated for 72 hrs by MTT assay relative to control. The conditions noted are these: dog, read-out: Activity. It is filed as ADME, cell-based, Canis lupus familiaris.
A short description of data set [9]: Cytotoxicity against human HepG2 cells assessed as cell viability at 20 to 100 uM incubated for 2 hrs by MTT assay relative to control. It counts as cell-based. The following applies: read-out: Activity. A digest of the protocol: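 HepG2 human liver cancer cells were exposed to 20–100 μM for 2 h. Viability was read by MTT reduction, expressed as % of untreated control cells in DMEM. Values are mean ± SEM of six replicates. Difference from control was tested by Student's t test (p < 0.01).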

A short description of data set [10]: Apparent permeability across apical to basolateral side in MDCK-MDR1 cells at 75 uM incubated for 2 hrs by UV-spectroscopy. It counts as ADME, cell-based, Canis lupus familiaris. The following applies: dog. The essentials: (§1)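 MDCK-MDR1 monolayers expressing the P-gp efflux system. Apparent permeability (Papp) was measured in both directions: apical to basolateral, and basolateral to apical. Efflux ratio = Papp BL/Papp AP. Values are mean ± SEM of three independent experiments.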

Data set [11] can be described thus: Cytotoxicity against MDCK-MDR1 cells assessed as cell viability at 100 uM incubated for 24 hrs by MTT assay relative to control. It counts as ADME, cell-based, Canis lupus familiaris. The conditions noted are these: dog, read-out: Activity.
Data set [12] can be described thus: Apparent permeability across basolateral to apical side in MDCK-MDR1 cells at 75 uM incubated for 2 hrs by UV-spectroscopy. It is filed as ADME, cell-based, Canis lupus familiaris. The conditions noted are these: dog. A digest of the protocol:
as §1

For `CN1C(=O)CN=C(c2ccccc2)c2cc(Cl)ccc21` [DIAZEPAM], in data set [1], the efflux ratio at 2 h, 75 µM turned out to be 0.7.
As for `COc1cc2cc(NC(=O)CCCNCc3ccccc3)c(=O)oc2cc1OC`, the IC50 at Acetylcholinesterase [2] came to 748 nM; against Cholinesterase [3] it was 181 nM.
`COc1cc2cc(NC(=O)C3CCN(Cc4ccccc4)CC3)c(=O)oc2cc1OC` yielded an IC50 at Acetylcholinesterase [2] of 223 nM. The molecule further gave an inhibition at Cholinesterase [4] of 21%.
Molecule `COc1cc2cc(NC(=O)[C@@H]3CCC[C@H](NCc4ccccc4)C3)c(=O)oc2cc1OC` registered a Ki on Acetylcholinesterase [5] of 19.1 nM. The Ratio IC50 in [6] came to 730. Besides, the concentration for half-maximal inhibition (IC50) is 19.2 nM against Acetylcholinesterase [2] and 14100 nM against Cholinesterase [3].
Consider `COc1cc2cc(NC(=O)[C@H]3CCC[C@@H](NCc4ccccc4)C3)c(=O)oc2cc1OC` (racemic) [listing 1 of 2 here], for which the Ratio Ki at Acetylcholinesterase [7] was 4.
In the case of `COc1cc2cc(NC(=O)[C@H]3CCC[C@@H](NCc4ccccc4)C3)c(=O)oc2cc1OC` (racemic) [listing 2 of 2 here], the Ki at Acetylcholinesterase [5] worked out at 46.6 nM. Besides, the 50% inhibitory concentration (IC50) with MDCK-MDR1 came to 30000 nM; on Acetylcholinesterase [2] it was 36.5 nM; against Cholinesterase [3] it was 6250 nM. In addition, the viability at 72 h, 100 µM in [8] was 37%. The viability at 2 h, up to 100 µM in [9] fell in the range of 80 to 90%. Also, the Papp A→B at 2 h, 75 µM in data set [10] turned out to be 37 ×10⁻⁶ cm/s. Besides, the efflux ratio at 2 h, 75 µM in data set [1] amounted to 0.22. In addition, the viability at 24 h, 100 µM in [11] turned out to be 60%. The Papp B→A at 2 h, 75 µM in data set [12] stood at 8.4 ×10⁻⁶ cm/s.
Take `COc1cc2cc(NC(=O)[C@H]3CCC[C@@H](NCc4ccccc4)C3)c(=O)oc2cc1OC`: the affinity on Acetylcholinesterase [5] corresponds to a Ki of 93.4 nM. The IC50 on Acetylcholinesterase [2] came to 380 nM; at Cholinesterase [3] it was 2330 nM.
